Results on 37 sequences are retold here after the array DNA melting data of Ke et al. (doi:10.1101/2024.01.08.574731).

The nature of series [1]: folding enthalpy; higher = less favourable; fluorescence melt of hairpins on a sequencing array, two-state fit. Particulars: sodium 0.088 M. Put shortly:
(§1)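 Melting temperature and folding enthalpy were derived from bootstrapped two-state fits. The fitted temperatures were raised by 9.35 °C to agree with UV melts, and four replicates were combined by inverse variance. The underlying data were Cy3 fluorescence images of library hairpins, with annealed Cy3 and quencher oligos, on a sequenced MiSeq flow cell in 50 mM Na-HEPES pH 8.0, 25 mM NaCl, taken in 2.5 °C steps up to 60 °C, normalised to pre-quench Cy3 and to control constructs.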

Series [2] in a line: melting temperature; fluorescence melt of hairpins on a sequencing array, two-state fit, raised by 9.35 °C to match UV melts. Particulars: sodium 0.088 M. An outline of the steps: as §1

GTGGCGGGAAACCGTCAC (((.(((....))).))): in series [1], the folding enthalpy was -170 kJ/mol. In addition, the Tm in series [2] was found to be 63.5 °C.

As for GTCTTGAAAAAGAC (((((....))))), the folding enthalpy in series [1] was -90.7 kJ/mol. In addition, the Tm in series [2] was found to be 44.1 °C.

Turning to GTAAGTGCGAAAGCATAC (((..(((....)))))), the folding enthalpy in series [1] was -46.8 kJ/mol. In addition, in series [2], the Tm was determined as 27.2 °C.

With GCTACCGAAAGGTGGAGC ((((((....)))..))), in series [1], the folding enthalpy is -63.9 kJ/mol. In series [2], the Tm came out at 41.3 °C.

Consider GCCGGAGCGAAAGCTGGC (((..(((....)))))), for which the folding enthalpy in series [1] was -90.6 kJ/mol. In series [2], the Tm came out at 55.4 °C.

Turning to CGGTCGGAAACGAGTCCG ((((((....)))..))), in series [1], the folding enthalpy is -86 kJ/mol. The Tm in series [2] was 39.4 °C.

Consider GGGTGTGGAAACATGCCC (((..((....))..))), for which, in series [1], the folding enthalpy is -119 kJ/mol. In addition, in series [2], the Tm came to 47.7 °C.

Take GGCGACGAAAGTCCAGCC ((((((....)))..))): the folding enthalpy in series [1] is -114 kJ/mol. The Tm in series [2] was 51.1 °C.

Regarding GGCCACGAAAGTGGGGCC ((((((....)))..))), in series [1], the folding enthalpy is -59.4 kJ/mol. The Tm in series [2] worked out at 60.3 °C.

Take GCGTGAGAACGC ((((....)))): the folding enthalpy in series [1] was -79 kJ/mol. Besides, the Tm in series [2] came to 64.2 °C.

For the sequence GATCGAGGAGTCGATC ((((((....)))))), the folding enthalpy in series [1] is -168 kJ/mol. The Tm in series [2] was found to be 53.7 °C.

On to GTTTTTCGAAAGAAAAC (((.(((....)))))), for which, in series [1], the folding enthalpy was -89.5 kJ/mol. The Tm in series [2] amounted to 35.8 °C.

Regarding GGGTTCGGAAACGAGCTC (.(.(((....))).).), in series [1], the folding enthalpy was -101 kJ/mol. In addition, the Tm in series [2] amounted to 37.8 °C.

As to GTTAACGAAAGTTAAAC ((((((....))).))), in series [1], the folding enthalpy was -70 kJ/mol. For the same sequence, in series [2], the Tm was 36 °C.

As to GATCCATGATGGATC ((((((...)))))), the folding enthalpy in series [1] was -143 kJ/mol. The Tm in series [2] stood at 49.6 °C.

GGGTATGGAAACATACCC (((((((....))))))): in series [1], the folding enthalpy is -184 kJ/mol. The Tm in series [2] amounted to 62.6 °C.

Turning to GATCAACTTGTTGATC ((((((....)))))), in series [1], the folding enthalpy was -216 kJ/mol. Further, the Tm in series [2] is 60.5 °C.

On to GATCTAAAAATAGATC ((((((....)))))), for which the folding enthalpy in series [1] was -44.4 kJ/mol. Besides, the Tm in series [2] was determined as 28.2 °C.

Regarding GCGATTTTCGC ((((...)))), the folding enthalpy in series [1] is -92 kJ/mol. For the same sequence, the Tm in series [2] worked out at 52.3 °C.

As to GGTTGTGGAAACACAACC (((((((....))))))), the folding enthalpy in series [1] was -176 kJ/mol. Moreover, in series [2], the Tm was 66.3 °C.

Turning to GATAGCGAAAGCTTATC ((((((....))).))), the folding enthalpy in series [1] was -57.4 kJ/mol. Further, the Tm in series [2] came out at 39 °C.

Regarding CGAACCCGGAAACGGTCG (((..(((....)))))), the folding enthalpy in series [1] is -54.6 kJ/mol. Also, the Tm in series [2] was found to be 36.7 °C.

On to GTACACGAAAGTGGTTAC ((((((....)))..))), for which the folding enthalpy in series [1] is -44.9 kJ/mol. For the same sequence, the Tm in series [2] worked out at 30.5 °C.

In the case of GCTACCGAAAGGTAAGC ((((((....))).))), the folding enthalpy in series [1] is -146 kJ/mol. For the same sequence, in series [2], the Tm was 53.2 °C.

GCCGTCGAAAGACCTGGC ((((((....)))..))): the folding enthalpy in series [1] was -82.7 kJ/mol. In addition, in series [2], the Tm amounted to 44.7 °C.

As for GTAAGTGGAAACGTTTAC ((((..(....)..)))), the folding enthalpy in series [1] was -44.6 kJ/mol. Moreover, the Tm in series [2] is 27.5 °C.

Take GTAAACCCGAAAGGGTAC (((..(((....)))))): the folding enthalpy in series [1] is -42.2 kJ/mol. Further, the Tm in series [2] came to 32.8 °C.

Take GTCTATGAAAATAGAC ((((((....)))))): the folding enthalpy in series [1] was -137 kJ/mol. For the same sequence, the Tm in series [2] worked out at 49.5 °C.

For GATCATATGTATGATC ((((((....)))))), the folding enthalpy in series [1] is -174 kJ/mol. Moreover, in series [2], the Tm amounted to 48.6 °C.

On to GTACGCACGAAAGTGTAC (((..(((....)))))), for which, in series [1], the folding enthalpy is -65.2 kJ/mol. Moreover, the Tm in series [2] was determined as 36.4 °C.

For GCGTATGGAAACATACGC (((((((....))))))), the folding enthalpy in series [1] is -158 kJ/mol. The Tm in series [2] is 68.2 °C.

For GCGTCCGAAAGGAGACGC ((((((....)))..))), the folding enthalpy in series [1] is -131 kJ/mol. Besides, in series [2], the Tm came out at 57.6 °C.

On to GCTGTTGGAAACAACAAC (.(((((....))))).), for which the folding enthalpy in series [1] was -66.6 kJ/mol. In series [2], the Tm came to 35.2 °C.

With GGCTTCACGAAAGTGGCC (((..(((....)))))), in series [1], the folding enthalpy was -82.1 kJ/mol. For the same sequence, the Tm in series [2] was determined as 45.2 °C.

As for GTAGTAACGAAAGTTTAC (((..(((....)))))), in series [1], the folding enthalpy was -37.9 kJ/mol. Further, the Tm in series [2] turned out to be 27.1 °C.

As to GTCCAATCGAAAGATGAC (((..(((....)))))), the folding enthalpy in series [1] was -58.2 kJ/mol. Also, the Tm in series [2] was 29.1 °C.

As for GCCCTGGGAAACTGGGGC ((((..(....)..)))), the folding enthalpy in series [1] was -159 kJ/mol. For the same sequence, in series [2], the Tm was found to be 51.5 °C.
